ChEMBL document CHEMBL1121881 (1981)

Experiments:
Type in all cases: functional
Mus musculus [1] = experiment: Ester brain level after 5 minutes of administration of 1.07 mg/kg in antimetrazole assay
Mus musculus [2] = experiment: Oxazepam brain level after 5 minutes of administration of 1.07 mg/kg in antimetrazole assay
Mus musculus [3] = experiment: Compound was evaluated for the antimetrazole effect by administering through intravenous route at the pretreatment period of 240 min
Procedure, shortened: (§1)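 Male CFLP outbred albino mice (19–21 g) dosed iv, 5–240 min before challenge. Vehicle: 5 mg compound in propylene glycol/Chremofor EL/distilled water (2:1:7 mL), diluted with distilled water. Metrazol (pentylenetetrazol) 125 mg/kg sc in distilled water. Mice counted protected if no tonic-extensor convulsions over 60 min of observation. ED50 and confidence limits by Litchfield–Wilcoxon.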

Mus musculus [4] = experiment: Compound was evaluated for the muscle relaxant effect by administering through intravenous route at the pretreatment period of 2400 min
Mus musculus [5] = experiment: Oxazepam brain level after 10 minutes of administration of 0.46 mg/kg in antimetrazole assay
Mus musculus [6] = experiment: Compound was evaluated for the muscle relaxant effect by administering through intravenous route at the pretreatment period of 10 min
Procedure, shortened: (§2)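 Rotarod test in male CFLP mice (19–21 g) given compound iv 5–240 min beforehand, in propylene glycol/Chremofor EL/water vehicle diluted with distilled water. Mice were preselected and trained to stay 120 s on a 20 mm rod turning at 12 min⁻¹. Fallers were expressed as percentage of the dose group. ED50 by Litchfield–Wilcoxon.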

Mus musculus [7] = experiment: Compound was evaluated for the antimetrazole effect by administering through intravenous route at the pretreatment period of 20 min; procedure, shortened: as §1
Mus musculus [8] = experiment: Oxazepam brain level after 30 minutes of administration of 2.82 mg/kg in muscle relaxant assay
Mus musculus [9] = experiment: Ester brain level after 30 minutes of administration of 0.28 mg/kg in antimetrazole assay
Mus musculus [10] = experiment: Ester brain level after 10 minutes of administration of 0.46 mg/kg in antimetrazole assay
Mus musculus [11] = experiment: Compound was evaluated for the antimetrazole effect by administering through intravenous route at the pretreatment period of 10 min; procedure, shortened: as §1
Mus musculus [12] = experiment: Ester brain level after 5 minutes of administration of 0.96 mg/kg in muscle relaxant assay
Mus musculus [13] = experiment: Oxazepam brain level after 30 minutes of administration of 0.28 mg/kg in antimetrazole assay
Mus musculus [14] = experiment: Compound was evaluated for the muscle relaxant effect by administering through intravenous route at the pretreatment period of 120 min; procedure, shortened: as §2
Mus musculus [15] = experiment: Oxazepam brain level after 5 minutes of administration of 0.96 mg/kg in muscle relaxant assay
Mus musculus [16] = experiment: Compound was evaluated for the antimetrazole effect by administering through intravenous route at the pretreatment period of 5 min; procedure, shortened: as §1
Mus musculus [17] = experiment: Compound was evaluated for the muscle relaxant effect by administering through intravenous route at the pretreatment period of 5 min; procedure, shortened: as §2
Mus musculus [18] = experiment: Compound was evaluated for the antimetrazole effect by administering through intravenous route at the pretreatment period of 120 min; procedure, shortened: as §1
Mus musculus [19] = experiment: Oxazepam brain level after 120 minutes of administration of 0.32 mg/kg in antimetrazole assay
Mus musculus [20] = experiment: Ester brain level after 120 minutes of administration of 0.32 mg/kg in antimetrazole assay
Mus musculus [21] = experiment: Compound was evaluated for the muscle relaxant effect by administering through intravenous route at the pretreatment period of 20 min; procedure, shortened: as §2
Mus musculus [22] = experiment: Ester brain level after 30 minutes of administration of 2.82 mg/kg in muscle relaxant assay
Mus musculus [23] = experiment: Compound was evaluated for the muscle relaxant effect by administering through intravenous route at the pretreatment period of 240 min; procedure, shortened: as §2
Mus musculus [24] = experiment: Compound was evaluated for the antimetrazole effect by administering through intravenous route at the pretreatment period 240 min; procedure, shortened: as §1

## CCC(CC)C(=O)OC1N=C(c2ccccc2)c2cc(Cl)ccc2NC1=O (stereo not given)
Mus musculus [1]
  Brain level: 1250 pM/g
Mus musculus [2]
  Brain level: 374 pM/g
Mus musculus [3]
  ED50: 1.97 mg/kg
Mus musculus [4]
  ED50: 9.1 mg/kg
Mus musculus [5]
  Brain level: 339 pM/g
Mus musculus [6]
  ED50: 0.61 mg/kg
Mus musculus [7]
  ED50: 0.31 mg/kg
Mus musculus [8]
  Brain level: 5160 pM/g
Mus musculus [9]
  Brain level: 187 pM/g
Mus musculus [10]
  Brain level: 383 pM/g
Mus musculus [11]
  ED50: 0.46 mg/kg
Mus musculus [12]
  Brain level: 1440 pM/g
Mus musculus [13]
  Brain level: 286 pM/g
Mus musculus [14]
  ED50: 4.7 mg/kg
Mus musculus [15]
  Brain level: 480 pM/g
Mus musculus [16]
  ED50: 1.07 mg/kg
Mus musculus [17]
  ED50: 0.95 mg/kg
Mus musculus [18]
  ED50: 0.32 mg/kg
Mus musculus [19]
  Brain level: 344 pM/g
Mus musculus [20]
  Brain level: 95 pM/g
Mus musculus [21]
  ED50: 0.36 mg/kg
Mus musculus [22]
  Brain level: 1820 pM/g

## CC(=O)OC1N=C(c2ccccc2)c2cc(Cl)ccc2NC1=O (stereo not given)
Mus musculus [23]
  ED50: 4.8 mg/kg
Mus musculus [24]
  ED50: 1.17 mg/kg
Mus musculus [14]
  ED50: 2.6 mg/kg
Mus musculus [18]
  ED50: 0.47 mg/kg

## O=C1Nc2ccc(Cl)cc2C(c2ccccc2)=NC1O (stereo not given) [OXAZEPAM]
Mus musculus [3]
  ED50: 0.62 mg/kg
Mus musculus [23]
  ED50: 6.6 mg/kg
Mus musculus [6]
  ED50: 0.86 mg/kg
Mus musculus [7]
  ED50: 0.21 mg/kg
Mus musculus [11]
  ED50: 0.16 mg/kg
Mus musculus [14]
  ED50: 2.4 mg/kg
Mus musculus [16]
  ED50: 0.18 mg/kg
Mus musculus [17]
  ED50: 0.96 mg/kg
Mus musculus [18]
  ED50: 0.49 mg/kg
Mus musculus [21]
  ED50: 0.8 mg/kg

## CC(C)(C)C(=O)OC1N=C(c2ccccc2)c2cc(Cl)ccc2NC1=O (stereo not given) [PIVOXAZEPAM]
Mus musculus [3]
  ED50: 0.8 mg/kg
Mus musculus [23]
  ED50: 9 mg/kg
Mus musculus [14]
  ED50: 5.6 mg/kg
Mus musculus [18]
  ED50: 0.61 mg/kg
